Reference: ChEMBL document CHEMBL2010753, “Free radical scavenging and antiproliferative properties of Biginelli adducts” (2012)
Values after ≈ are worked out from the molar mass of the structure shown. Active and inactive are the calls of the source. The calls are words filed in the database; no cut-off is given here.

Tests used:
Format in all cases: functional
OVCAR-3 = assay: Growth inhibition of human OVCAR3 cells after 48 hrs by sulforhodamine B assay; conditions: OVCAR-3, 48 h
NCI-H460 = assay: Growth inhibition of human NCI-H460 cells after 48 hrs by sulforhodamine B assay; conditions: NCI-H460, 48 h
[1] = Antioxidant activity assessed as scavenging of DPPH at 160 uM after 30 mins by spectrophotometry
HT-29 = assay: Growth inhibition of human HT-29 cells after 48 hrs by sulforhodamine B assay; conditions: HT-29, 48 h
786-0 = assay: Growth inhibition of human 786-0 cells after 48 hrs by sulforhodamine B assay; conditions: 786-0, 48 h
U-251 = assay: Growth inhibition of human U251 cells after 48 hrs by sulforhodamine B assay; conditions: U-251, 48 h
PC-3 = assay: Growth inhibition of human PC3 cells after 48 hrs by sulforhodamine B assay; conditions: PC-3, 48 h
[2] = Growth inhibition of human NCI-ADR-RES cells after 48 hrs by sulforhodamine B assay
[3] = Antioxidant activity assessed as concentration required for 50% DPPH scavenging activity after 30 mins by spectrophotometry
[4] = Antioxidant activity assessed as scavenging of DPPH at 34.4 uM up to 10 mins by spectrophotometry
Outline: (§1)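 Kinetic run: reaction medium with 10 nmol DPPH radicals in ethanol and compound at the stated concentration, DPPH scavenging followed over time up to 10 min. Three independent experiments, each in triplicate.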

[5] = Antioxidant activity assessed as concentration required to scavenge 50% superoxide anions after 10 mins by spectrophotometry
[6] = Antioxidant activity assessed as scavenging of superoxide anions after 10 mins by spectrophotometry
Outline: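 Superoxide generated photochemically in 50 mM phosphate buffer pH 7.8 with 13 mM L-methionine, 75 μM nitroblue tetrazolium, 100 μM EDTA, 2 μM riboflavin. Compound at 0–200 μM (12.5–200 μM tested), fluorescent light 10 min at 25 °C; dark-kept mixtures as controls; read at 575 nm. Triplicates in three independent experiments.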

[7] = Antioxidant activity assessed as concentration required for 50% DPPH scavenging activity after 30 mins by spectrophotometry relative to monastrol
[8] = Antioxidant activity assessed as scavenging of DPPH at 24.2 uM up to 10 mins by spectrophotometry; outline: as §1
[9] = Antioxidant activity assessed as scavenging of DPPH at 29.7 uM up to 10 mins by spectrophotometry; outline: as §1

## CCOC(=O)C1=C(C)NC(=S)NC1c1ccc(O)c(OC)c1 (stereo unspecified)
OVCAR-3
  GI50: 11 µg/mL (≈ 34.1 µM)
NCI-H460
  GI50: 180 µg/mL (≈ 560 µM)
[1]
  Activity: 65%
HT-29
  GI50: 34.9 µg/mL (≈ 108 µM)
786-0
  GI50: 30 µg/mL (≈ 93.1 µM)
U-251
  GI50: 88.3 µg/mL (≈ 274 µM)
PC-3
  GI50: 72.6 µg/mL (≈ 225 µM)
[2]
  GI50: 59.7 µg/mL (≈ 185 µM)
[3]
  IC50: 104 µM

## CCOC(=O)C1=C(C)NC(=O)NC1c1ccc(SC)cc1 (stereo unspecified)
OVCAR-3
  GI50: 10 µg/mL (≈ 32.6 µM)
NCI-H460
  GI50: 3.6 µg/mL (≈ 11.7 µM)
[1]
  Activity: inactive
HT-29
  GI50: 10.2 µg/mL (≈ 33.3 µM)
786-0
  GI50: 2.5 µg/mL (≈ 8.16 µM)
U-251
  GI50: 8 µg/mL (≈ 26.1 µM)
PC-3
  GI50: 9.5 µg/mL (≈ 31 µM)
[2]
  GI50: 2.7 µg/mL (≈ 8.81 µM)

## CCOC(=O)C1=C(C)NC(=O)NC1c1ccc(OC)cc1 (stereo unspecified)
OVCAR-3
  GI50: 8 µg/mL (≈ 27.6 µM)
NCI-H460
  GI50: > 250 µg/mL
[1]
  Activity: inactive
HT-29
  GI50: 28.3 µg/mL (≈ 97.5 µM)
786-0
  GI50: 24.8 µg/mL (≈ 85.4 µM)
U-251
  GI50: 11.6 µg/mL (≈ 40 µM)
PC-3
  GI50: 26.5 µg/mL (≈ 91.3 µM)
[2]
  GI50: 5.7 µg/mL (≈ 19.6 µM)

## CCOC(=O)C1=C(C)NC(=S)NC1c1ccccc1 (stereo unspecified)
OVCAR-3
  GI50: 27.7 µg/mL (≈ 100 µM)
NCI-H460
  GI50: 28 µg/mL (≈ 101 µM)
[1]
  Activity: inactive
HT-29
  GI50: 29.8 µg/mL (≈ 108 µM)
786-0
  GI50: 27.7 µg/mL (≈ 100 µM)
U-251
  GI50: 26.6 µg/mL (≈ 96.3 µM)
PC-3
  GI50: 42.2 µg/mL (≈ 153 µM)
[2]
  GI50: 27.4 µg/mL (≈ 99.1 µM)

## Oc1ccc(/C=C/c2cc(O)cc(O)c2)cc1
[1]
  Activity: Active
[4]
  Activity: Active
[5]
  Activity: 121 µM
[6]
  Activity: Dose-dependent effect

## CCOC(=O)C1=C(C)NC(=O)NC1c1ccc(F)cc1 (stereo unspecified)
OVCAR-3
  GI50: 27.1 µg/mL (≈ 97.4 µM)
NCI-H460
  GI50: 28.1 µg/mL (≈ 101 µM)
[1]
  Activity: inactive
HT-29
  GI50: 25.3 µg/mL (≈ 90.9 µM)
786-0
  GI50: 24.7 µg/mL (≈ 88.8 µM)
U-251
  GI50: 23.5 µg/mL (≈ 84.4 µM)
PC-3
  GI50: 3.1 µg/mL (≈ 11.1 µM)
[2]
  GI50: 3.6 µg/mL (≈ 12.9 µM)

## CCOC(=O)C1=C(C)NC(=O)NC1C1CCCCC1 (stereo unspecified)
OVCAR-3
  GI50: > 250 µg/mL
NCI-H460
  GI50: > 250 µg/mL
[1]
  Activity: inactive
HT-29
  GI50: > 250 µg/mL
786-0
  GI50: > 250 µg/mL
U-251
  GI50: 142 µg/mL (≈ 533 µM)
PC-3
  GI50: > 250 µg/mL
[2]
  GI50: > 250 µg/mL

## CCOC(=O)C1=C(C)NC(=O)NC1c1ccc(O)c(OC)c1 (stereo unspecified)
OVCAR-3
  GI50: 1.7 µg/mL (≈ 5.55 µM)
NCI-H460
  GI50: 126 µg/mL (≈ 410 µM)
[1]
  Activity: 65%
HT-29
  GI50: 28.1 µg/mL (≈ 91.7 µM)
786-0
  GI50: 17.5 µg/mL (≈ 57.1 µM)
U-251
  GI50: 4.5 µg/mL (≈ 14.7 µM)
PC-3
  GI50: 46.3 µg/mL (≈ 151 µM)
[2]
  GI50: 0.25 µg/mL (≈ 0.816 µM)
[3]
  IC50: 105 µM

## CCOC(=O)C1=C(C)NC(=S)NC1c1cc(OC)c(O)c(OC)c1 (stereo unspecified)
OVCAR-3
  GI50: 1.9 µg/mL (≈ 5.39 µM)
NCI-H460
  GI50: 65.6 µg/mL (≈ 186 µM)
[1]
  Activity: Active
HT-29
  GI50: 28.2 µg/mL (≈ 80 µM)
786-0
  GI50: 13.4 µg/mL (≈ 38 µM)
U-251
  GI50: 0.77 µg/mL (≈ 2.18 µM)
PC-3
  GI50: 19 µg/mL (≈ 53.9 µM)
[5]
  Activity: 78 µM
[7]
  fold change (FC): 37
[8]
  Activity: 370 pmol
[2]
  GI50: 25 µg/mL (≈ 70.9 µM)
[3]
  IC50: 24.2 µM

## CCOC(=O)C1=C(C)NC(=O)NC1c1cccc(O)c1 (stereo unspecified)
OVCAR-3
  GI50: 6 µg/mL (≈ 21.7 µM)
NCI-H460
  GI50: 42 µg/mL (≈ 152 µM)
[1]
  Activity: inactive
HT-29
  GI50: 27.1 µg/mL (≈ 98.1 µM)
786-0
  GI50: 26.3 µg/mL (≈ 95.2 µM)
U-251
  GI50: 5.1 µg/mL (≈ 18.5 µM)
PC-3
  GI50: 34.7 µg/mL (≈ 126 µM)
[2]
  GI50: 11.7 µg/mL (≈ 42.3 µM)

## CCCC1NC(=S)NC(C)=C1C(=O)OCC (stereo unspecified)
OVCAR-3
  GI50: 38.1 µg/mL (≈ 157 µM)
NCI-H460
  GI50: 22.5 µg/mL (≈ 92.8 µM)
[1]
  Activity: inactive
HT-29
  GI50: 50.4 µg/mL (≈ 208 µM)
786-0
  GI50: 27.7 µg/mL (≈ 114 µM)
U-251
  GI50: 29.2 µg/mL (≈ 120 µM)
PC-3
  GI50: 42.4 µg/mL (≈ 175 µM)
[2]
  GI50: 40.3 µg/mL (≈ 166 µM)

## CCOC(=O)C1=C(C)NC(=S)NC1c1ccc(O)c(O)c1 (stereo unspecified)
OVCAR-3
  GI50: 25 µg/mL (≈ 81.1 µM)
NCI-H460
  GI50: 31.7 µg/mL (≈ 103 µM)
[1]
  Activity: Active
HT-29
  GI50: 22.7 µg/mL (≈ 73.6 µM)
786-0
  GI50: 28.3 µg/mL (≈ 91.8 µM)
U-251
  GI50: 26.5 µg/mL (≈ 85.9 µM)
PC-3
  GI50: 25 µg/mL (≈ 81.1 µM)
[7]
  fold change (FC): 37
[9]
  Activity: 413 pmol
[2]
  GI50: 24.3 µg/mL (≈ 78.8 µM)
[3]
  IC50: 29.7 µM
